Active and inactive are the calls of the source. Unless noted, the rule behind the calls is not given here.
Key:
[1] = biological target: T1, NAD-dependent protein deacetylase sirtuin-1 (Homo sapiens) (UniProt Q96EB6); test: Inhibition of human SIRT1 at 25 uM
T1 sequence (whole entry): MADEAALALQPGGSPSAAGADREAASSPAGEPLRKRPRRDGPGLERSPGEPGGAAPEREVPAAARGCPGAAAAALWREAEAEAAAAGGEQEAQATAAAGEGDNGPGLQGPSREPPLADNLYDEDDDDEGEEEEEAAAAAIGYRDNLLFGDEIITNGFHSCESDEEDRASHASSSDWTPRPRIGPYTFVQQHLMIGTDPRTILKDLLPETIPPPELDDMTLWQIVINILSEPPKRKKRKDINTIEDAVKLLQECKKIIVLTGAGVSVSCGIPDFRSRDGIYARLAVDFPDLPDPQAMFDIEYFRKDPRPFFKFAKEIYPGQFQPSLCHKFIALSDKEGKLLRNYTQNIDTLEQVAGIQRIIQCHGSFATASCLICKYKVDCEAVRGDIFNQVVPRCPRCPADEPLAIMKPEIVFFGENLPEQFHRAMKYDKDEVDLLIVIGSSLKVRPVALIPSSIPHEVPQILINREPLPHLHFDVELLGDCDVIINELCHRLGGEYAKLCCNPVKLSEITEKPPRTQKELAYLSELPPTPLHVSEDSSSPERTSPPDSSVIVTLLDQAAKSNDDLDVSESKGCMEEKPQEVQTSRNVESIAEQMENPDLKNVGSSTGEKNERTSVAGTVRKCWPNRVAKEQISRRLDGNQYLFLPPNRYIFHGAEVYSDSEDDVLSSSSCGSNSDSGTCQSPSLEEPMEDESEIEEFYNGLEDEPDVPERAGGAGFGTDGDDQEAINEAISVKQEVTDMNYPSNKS
Outline: (§1)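 Fluorescent two-stage assay. SIRT1 (1 U/well) or SIRT2 (5 U/well) with Fluor de Lys-SIRT1/2 substrate, NAD+ and compound at 25 µM, 37 °C for 2 h. Developer II containing nicotinamide then stopped the reaction and generated signal, read at ex 360/em 460 nm.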

U-937 [2] = test: Inhibition of human p300/CBP in U937 cells at 50 uM assessed as histone H3 acetylation; type: cell-based
Outline: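 Source was U937 nuclear extract (10 µg per assay) as p300/CBP HAT, with histone H3 substrate and compound at 50 µM or DMSO control for 90 min. Acetyl-H3 detected by indirect ELISA, quantified against acetylated H3 peptide standard curves, […].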

[3] = biological target: T2, Histone-arginine methyltransferase CARM1 (Homo sapiens) (UniProt Q86X55); test: Inhibition of human recombinant CARM1 assessed as poly(A) binding protein 1 methylation at 100 uM
T2 sequence (whole entry): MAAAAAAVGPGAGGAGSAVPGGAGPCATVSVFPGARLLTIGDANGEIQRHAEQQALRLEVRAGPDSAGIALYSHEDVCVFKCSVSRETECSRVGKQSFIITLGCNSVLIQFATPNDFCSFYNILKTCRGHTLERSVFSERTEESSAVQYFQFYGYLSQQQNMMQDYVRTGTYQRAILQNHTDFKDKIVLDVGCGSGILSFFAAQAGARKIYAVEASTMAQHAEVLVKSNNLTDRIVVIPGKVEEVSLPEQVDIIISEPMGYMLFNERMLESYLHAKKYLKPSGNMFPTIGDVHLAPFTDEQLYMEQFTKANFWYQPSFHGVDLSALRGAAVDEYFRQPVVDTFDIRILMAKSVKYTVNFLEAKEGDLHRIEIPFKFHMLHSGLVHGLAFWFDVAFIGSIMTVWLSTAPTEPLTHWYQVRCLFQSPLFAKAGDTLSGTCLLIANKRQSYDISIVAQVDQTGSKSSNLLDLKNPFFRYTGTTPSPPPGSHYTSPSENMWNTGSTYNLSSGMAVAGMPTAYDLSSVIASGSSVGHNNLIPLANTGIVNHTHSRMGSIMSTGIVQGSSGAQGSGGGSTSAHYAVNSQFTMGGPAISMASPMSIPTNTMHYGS
Outline: (§2)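 Recombinant enzymes (0.2 µg) with substrate (0.5 µg: Npl3p for PRMT1, PABP1 for CARM1, histone H3 for SET7), 0.5 µM [3H]AdoMet and 100 µM compound in PBS pH 7.4 with 3.3% v/v DMSO, 90 min at 30 °C. Products separated by 10% SDS-PAGE, transferred to PVDF, detected by fluorography on film overnight.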

U-937 [4] = test: Inhibition of histone H4R3 methylation in human U937 cells at 50 uM after 24 hrs; type: functional, cell-based
Outline: (§3)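 U937 cells treated at 50 µM for 24 h. Histones extracted with Triton buffer, then 0.2 M HCl overnight at 4 °C. 3–10 µg run on 15% SDS-PAGE and immunoblotted with anti-monomethyl-H3K4, monomethyl-H4R3 or dimethyl-H3R17 (1:500, overnight 4 °C), ECL detection. Loading controls: total H4 (H3K4), Ponceau Red (Arg marks).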

[5] = biological target: T3, NAD-dependent protein deacetylase sirtuin-2 (Homo sapiens) (UniProt Q8IXJ6); test: Inhibition of human SIRT2 at 25 uM; outline: as §1
T3 sequence (whole entry): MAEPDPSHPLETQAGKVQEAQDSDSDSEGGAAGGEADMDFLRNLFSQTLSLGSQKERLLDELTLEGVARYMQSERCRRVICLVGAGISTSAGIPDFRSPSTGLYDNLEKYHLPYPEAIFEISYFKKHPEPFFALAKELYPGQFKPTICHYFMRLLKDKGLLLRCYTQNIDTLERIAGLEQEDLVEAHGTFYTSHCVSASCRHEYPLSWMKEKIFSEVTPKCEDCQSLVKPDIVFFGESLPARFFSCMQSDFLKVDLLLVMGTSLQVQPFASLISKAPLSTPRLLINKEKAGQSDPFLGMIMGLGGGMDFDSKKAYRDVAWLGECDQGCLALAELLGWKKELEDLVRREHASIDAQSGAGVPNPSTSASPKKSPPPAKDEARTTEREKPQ

U-937 [6] = test: Inhibition of histone H3K4 methylation in human U937 cells at 50 uM after 24 hrs; type: functional, cell-based; outline: as §3
RmtA = RmtA (Emericella nidulans, UniProt Q5VLE3); test: Inhibition of Aspergillus nidulans RmtA
Outline: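 Enzyme was GST-RmtA fusion expressed in E. coli BL21 and glutathione-affinity purified (500 ng), preincubated with compound for 15 min at room temperature. Then 20 µg chicken erythrocyte core histones and 0.55 µCi [3H]AdoMet were added, 30 min at 30 °C. Stopped with 25% TCA, filtered, counted by liquid scintillation.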

[7] = biological target: Protein arginine N-methyltransferase 1 (Homo sapiens) (UniProt Q99873); test: Inhibition of human recombinant PRMT1 assessed as histone H4 methylation at 50 uM
[8] = biological target: Protein arginine N-methyltransferase 1 (Homo sapiens) (UniProt Q99873); test: Inhibition of human recombinant PRMT1 assessed as nuclear ribonucleoprotein Npl3p methylation at 100 uM; outline: as §2
U-937 [9] = test: Inhibition of histone H3R17 methylation in human U937 cells at 50 uM after 24 hrs; type: functional, cell-based; outline: as §3
U-937 [10] = test: Induction of granulocytic differentiation in human U937 cells assessed as CD11c expression at 1 uM after 30 hrs; type: functional; conditions: 5 uM, in the assay text read “at 5 uM” for “at 1 uM”
Outline: (§4)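 U937 cells treated for 30 h, then stained with PE-conjugated CD11c (PE mouse IgG1 as control) for 30 min at 4 °C in the dark and resuspended in PBS with PI (0.25 µg/mL). Read-out is percent CD11c-positive/PI-negative cells, with dead PI-positive cells excluded. Coloured compounds limited the top dose to 5 µM or lower.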

[11] = biological target: T4, Histone-lysine N-methyltransferase SETD7 (Homo sapiens) (UniProt Q8WTS6); test: Inhibition of human recombinant SET7 assessed as histone H3 protein methylation at 100 uM; outline: as §2
T4 sequence (whole entry): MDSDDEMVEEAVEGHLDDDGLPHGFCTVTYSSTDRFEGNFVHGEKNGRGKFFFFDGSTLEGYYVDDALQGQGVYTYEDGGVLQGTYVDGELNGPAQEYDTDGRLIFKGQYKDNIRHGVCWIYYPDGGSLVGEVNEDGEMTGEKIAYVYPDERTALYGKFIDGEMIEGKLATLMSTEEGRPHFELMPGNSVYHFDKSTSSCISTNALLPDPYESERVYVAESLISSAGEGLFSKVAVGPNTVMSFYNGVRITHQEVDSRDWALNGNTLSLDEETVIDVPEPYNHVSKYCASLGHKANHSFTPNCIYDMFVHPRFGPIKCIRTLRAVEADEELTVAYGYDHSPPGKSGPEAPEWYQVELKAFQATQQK

U-937 [12] = test: Induction of apoptosis in human U937 cells at 25 uM after 30 hrs; type: functional
Outline: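 Apoptosis read as caspase 3 activation by FACS, in U937 cells (RPMI, 10% fetal calf serum, 200000 cells/mL) exposed to 25 µM for 30 h.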

U-937 [13] = test: Induction of granulocytic differentiation in human U937 cells assessed as CD11c expression at 5 uM after 30 hrs; type: functional; outline: as §4
U-937 [14] = test: Cell cycle arrest in human U937 cells assessed as accumulation at S phase at 25 uM after 30 hrs; type: functional, cell-based
Outline: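 U937 cells in RPMI with 10% fetal calf serum, HEPES and glutamine, kept at 200000 cells/mL; treated at 25 µM for 30 h, then the distribution across cell cycle phases was analysed.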

RmtA, sequence (Q5VLE3 whole entry, the tested form may be a part): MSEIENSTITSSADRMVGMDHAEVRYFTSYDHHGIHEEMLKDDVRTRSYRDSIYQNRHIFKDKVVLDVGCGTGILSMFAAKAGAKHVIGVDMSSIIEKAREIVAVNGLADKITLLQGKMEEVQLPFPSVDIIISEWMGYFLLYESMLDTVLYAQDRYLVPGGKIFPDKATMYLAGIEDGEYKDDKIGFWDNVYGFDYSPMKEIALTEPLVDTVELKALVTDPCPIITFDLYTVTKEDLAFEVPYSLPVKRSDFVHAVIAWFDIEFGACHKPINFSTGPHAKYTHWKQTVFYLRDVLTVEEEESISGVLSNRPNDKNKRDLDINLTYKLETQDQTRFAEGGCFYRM
Protein arginine N-methyltransferase 1 (Homo sapiens), sequence (Q99873 whole entry, looked up): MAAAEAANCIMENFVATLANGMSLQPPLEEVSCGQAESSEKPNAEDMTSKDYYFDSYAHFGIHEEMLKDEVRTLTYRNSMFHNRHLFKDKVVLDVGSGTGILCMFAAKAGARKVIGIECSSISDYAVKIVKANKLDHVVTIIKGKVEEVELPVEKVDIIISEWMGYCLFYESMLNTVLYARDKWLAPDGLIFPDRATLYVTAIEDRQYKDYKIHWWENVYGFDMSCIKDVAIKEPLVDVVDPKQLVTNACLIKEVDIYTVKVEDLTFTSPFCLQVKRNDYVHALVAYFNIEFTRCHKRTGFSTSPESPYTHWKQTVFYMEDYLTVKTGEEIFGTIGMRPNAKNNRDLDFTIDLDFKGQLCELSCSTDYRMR

O=C(/C=C/c1cc(Br)c(O)c(Br)c1)c1cc(Br)c(O)c(Br)c1
inhibition [1]: 35%
inhibition (U-937 [2]): 16%
Activity [3]: inactive
Activity (U-937 [4]): Active
inhibition [5]: 37%
Activity (U-937 [6]): Active
IC50 (RmtA): 29 µM
inhibition [7]: 61%
Activity [8]: inactive
Activity (U-937 [9]): Active

O=C(/C=C/c1ccc(O)c(Br)c1)c1cc(Br)c(O)c(Br)c1
inhibition [1]: 35%
inhibition (U-937 [2]): 0%
Activity [3]: inactive
Activity (U-937 [4]): Active
inhibition [5]: 38%
Activity (U-937 [6]): Active
IC50 (RmtA): 40 µM
inhibition [7]: 36%
Activity [8]: inactive
Activity (U-937 [9]): Active

O=C(/C=C/c1cc(Br)c(O)c(Br)c1)c1ccc(C(=O)/C=C/c2cc(Br)c(O)c(Br)c2)cc1
inhibition [1]: 45%
Activity (U-937 [10]): inactive
inhibition (U-937 [2]): 0%
Activity [11]: Active
Activity [3]: Active
Activity (U-937 [4]): Active
inhibition [5]: 56%
IC50 (RmtA): 37 µM
inhibition [7]: 31%
Activity [8]: Active
Activity (U-937 [9]): Active

O=C(Nc1cc(Br)c(O)c(Br)c1)c1cccc(C(=O)Nc2cc(Br)c(O)c(Br)c2)c1
inhibition [1]: 13%
Activity (U-937 [10]): inactive
inhibition (U-937 [2]): 81%
Activity [11]: Active
Activity [3]: Active
Activity (U-937 [4]): Active
inhibition [5]: 9%
IC50 (RmtA): 13.8 µM
inhibition [7]: 38%
Activity [8]: Active
Activity (U-937 [9]): Active

O=C(/C=C/c1cc(Br)c(O)c(Br)c1)CC(=O)/C=C/c1cc(Br)c(O)c(Br)c1
Activity (U-937 [12]): 10.5%
inhibition [1]: 52%
inhibition (U-937 [2]): 58%
Activity (U-937 [13]): 33%
Activity [11]: Active
Activity [3]: Active
Activity (U-937 [4]): Active
inhibition [5]: 61%
IC50 (RmtA): 48 µM
Activity (U-937 [14]): Active
inhibition [7]: 70%
Activity [8]: Active
Activity (U-937 [9]): Active

O=C1/C(=C/c2cc(Br)c(O)c(Br)c2)CCC/C1=C\c1cc(Br)c(O)c(Br)c1
Activity (U-937 [12]): 2%
inhibition [1]: 50%
inhibition (U-937 [2]): 96%
Activity (U-937 [13]): 70.9%
Activity [11]: Active
Activity [3]: Active
Activity (U-937 [4]): Active
inhibition [5]: 56%
Activity (U-937 [6]): Active
IC50 (RmtA): 14 µM
Activity (U-937 [14]): Active
inhibition [7]: 44%
Activity [8]: Active
Activity (U-937 [9]): Active

O=C(Nc1cccc(NC(=O)c2cc(Br)c(O)c(Br)c2)c1)c1cc(Br)c(O)c(Br)c1
inhibition [1]: 2%
Activity (U-937 [10]): inactive
inhibition (U-937 [2]): 83%
Activity [11]: Active
Activity [3]: Active
Activity (U-937 [4]): Active
inhibition [5]: 0%
IC50 (RmtA): 61.4 µM
inhibition [7]: 86%
Activity [8]: Active
Activity (U-937 [9]): Active

CC(NC(=O)c1ccccc1/N=C/c1c(O)ccc2ccccc12)c1ccccc1 (stereo unspecified) [SIRTINOL]
Activity (U-937 [12]): 7.5%
Activity (U-937 [13]): 7.5%

O=C(/C=C/c1ccc(O)c(Br)c1)/C=C/c1cc(Br)c(O)c(Br)c1
Activity (U-937 [12]): 1%
inhibition [1]: 60%
inhibition (U-937 [2]): 62%
Activity (U-937 [13]): 68.1%
Activity [11]: Active
Activity [3]: Active
Activity (U-937 [4]): Active
inhibition [5]: 65%
Activity (U-937 [6]): inactive
IC50 (RmtA): 40 µM
Activity (U-937 [14]): Active
inhibition [7]: 17%
Activity [8]: Active
Activity (U-937 [9]): Active

O=C(/C=C/c1ccc(O)c(Br)c1)/C=C/c1ccc(O)c(Br)c1
Activity [1]: inactive
Activity (U-937 [2]): inactive
Activity [3]: Active
Activity (U-937 [4]): inactive
Activity [5]: inactive
Activity (U-937 [6]): inactive
IC50 (RmtA): 162 µM
Activity [7]: inactive
Activity [8]: Active
Activity (U-937 [9]): inactive
